A selection follows.
HKDC1 act: increases human hexokinase HKDC1 activity. Q2TB90. AID 493187. recombinant HKDC1, G6PDH/diaphorase resazurin fluorescence; active compounds read low. activity change, negative = activation, % at 20 µM. 0.056% of 340,000 active;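 active = activation of 40% or more at 20 µM, a change of -40% or lower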
Target sequence (Q2TB90 whole entry, looked up): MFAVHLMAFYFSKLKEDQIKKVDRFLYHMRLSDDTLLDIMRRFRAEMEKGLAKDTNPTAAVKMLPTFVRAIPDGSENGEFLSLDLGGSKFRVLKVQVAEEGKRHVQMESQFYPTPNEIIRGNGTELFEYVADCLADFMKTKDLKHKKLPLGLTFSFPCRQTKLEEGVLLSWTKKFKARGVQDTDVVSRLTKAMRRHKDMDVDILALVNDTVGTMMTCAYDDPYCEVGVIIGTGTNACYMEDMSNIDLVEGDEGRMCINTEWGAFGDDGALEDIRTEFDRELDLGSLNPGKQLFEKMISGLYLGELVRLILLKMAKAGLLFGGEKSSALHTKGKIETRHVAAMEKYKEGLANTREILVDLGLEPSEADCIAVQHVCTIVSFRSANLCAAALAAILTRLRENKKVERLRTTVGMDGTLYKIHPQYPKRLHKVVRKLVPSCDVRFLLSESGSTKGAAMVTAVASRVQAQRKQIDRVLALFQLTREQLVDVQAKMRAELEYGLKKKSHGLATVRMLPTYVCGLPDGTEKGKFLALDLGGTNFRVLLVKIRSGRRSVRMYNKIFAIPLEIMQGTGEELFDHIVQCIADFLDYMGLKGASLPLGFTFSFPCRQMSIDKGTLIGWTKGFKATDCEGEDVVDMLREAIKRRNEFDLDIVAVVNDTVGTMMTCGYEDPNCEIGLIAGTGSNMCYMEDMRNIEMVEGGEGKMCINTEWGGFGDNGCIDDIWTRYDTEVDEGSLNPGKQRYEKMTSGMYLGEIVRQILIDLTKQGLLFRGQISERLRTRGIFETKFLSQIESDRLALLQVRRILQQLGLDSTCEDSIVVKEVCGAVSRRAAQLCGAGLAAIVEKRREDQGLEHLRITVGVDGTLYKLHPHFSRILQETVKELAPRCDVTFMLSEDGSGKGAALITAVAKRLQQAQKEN
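Material: in-house human HKDC1 enzyme, G6PDH and diaphorase coupling enzymes | Quantity: HKDC1 at 5 µg/mL final | Medium: Tris buffer at pH 8.0 containing MgCl2 | Compound dosing: 20 µM single dose | Schedule: 90 min reaction at room temperature, dark | Measured by: Resorufin fluorescence, 525/613 nm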
An asterisk follows results filed as active.

For COC1=CC(=O)C(C2CC(=O)c3c(O)cc(O)cc3O2)=CC1=O (stereo not drawn) the results were HKDC1 act 59.8.
Screening COc1cc(/C=C2\SC(c3ccccc3)=NC2=O)cc(Cl)c1O returned HKDC1 act 49.4.
Screening Cc1ccc(-c2ccc(/C=C3\C(=O)ON=C3c3ccccc3)o2)c([N+](=O)[O-])c1 returned HKDC1 act 42.5.
`COc1cc2c(C#N)c(N3CCc4ccccc4C3)nc(N)c2c(N)n1` gave HKDC1 act 40.8.
`COc1ccc(CN2C(=O)c3cccnc3C2O)cc1` (stereo not drawn) gave HKDC1 act 40.9.
`Cc1ccc(C)c(-n2nnnc2Sc2nnnn2-c2ccccc2)c1` gave HKDC1 act 47.1.
`O=C(O)CCNc1cc(N2CCN(C(=O)c3ccco3)CC2)c2noc3c2c1C(=O)c1ccccc1-3` gave HKDC1 act 38.8.
For COC(=O)CCC(=O)OC1(C)C(=O)C2=CN(Cc3ccccc3)C(c3ccc(OC)cc3)=CC2=C(Br)C1=O (stereo not drawn) the results were HKDC1 act 43.3.
For Cc1cccc(-n2c3nc(=O)[nH]c(=O)c-3cc3cc([N+](=O)[O-])ccc32)c1 the results were HKDC1 act 41.8.
`Oc1ccc(/C=N/NC(=S)Nc2cccnc2)c(O)c1` gave HKDC1 act -40.3*.
`CC1=NOC(=O)/C1=C\c1ccc(-c2cc(Cl)ccc2Cl)o1` gave HKDC1 act 56.8.
Screening NC1=C(Br)C(=O)c2ncccc2C1=O returned HKDC1 act 37.9.
Screening O=C(O)c1cc(O)c2c(c1)C(=O)c1cccc(O)c1C2=O returned HKDC1 act 40.2.
`COc1ccccc1C1=NNC(=Nc2cccc(S(=O)(=O)N(C)C)c2)SC1` gave HKDC1 act -201.8*.
`COc1cc(/C=C2\SC(=O)N(c3ccc(Cl)cc3)C2=O)cc([N+](=O)[O-])c1O` gave HKDC1 act 44.4.
For COC(=O)c1ccccc1NC1=C/C(=N\S(=O)(=O)c2ccc(C(=O)O)cc2)c2ccccc2C1=O the results were HKDC1 act 82.0.
For O=C(CN(C(=O)CCC(=O)Nc1ccccn1)c1ccc2c(c1)OCO2)NCc1ccc(F)cc1 the results were HKDC1 act -45.5*.
`Cc1cc(C(F)F)n2ncc(C(=O)NCCc3ccc(Cl)cc3)c2n1` gave HKDC1 act 38.6.
For C=CC1=C(C(=O)O)N2C(=O)C(NC(=O)Cc3ccccc3)C2SC1 (stereo not drawn) the results were HKDC1 act 40.2.
For COc1ccc(N=C2C(=S)N(c3ccc(OC)cc3)C(=NS(=O)(=O)c3ccccc3)N2c2ccccc2)cc1 the results were HKDC1 act -68.5*.
For CC(NNC(=S)N1CCN(c2ccccn2)CC1)c1nccc2ccccc12 (stereo not drawn) the results were HKDC1 act -41.9*.
COc1ccccc1/C=C\C(=O)NCC(=O)N/N=C/c1ccc(O)cc1O was read as HKDC1 act -40.9*.
For Oc1ccc(/C=N/Nc2ccnc3cc(Cl)ccc23)c(O)c1O the results were HKDC1 act 37.0.
For O=C1NC(=S)S/C1=C\C=C\c1ccc([N+](=O)[O-])o1 the results were HKDC1 act 38.2.
`CN(c1ccc(C(=O)N2CCN(Cc3ccccc3)CC2)cc1)S(=O)(=O)c1ccccc1` gave HKDC1 act -75.7*.
For COc1ccc(S(=O)(=O)Nc2ccc(O)c3ccccc23)cc1 the results were HKDC1 act 45.7.
For O=C(O)c1cc(O)c2c(c1)[C@H]([C@H]1c3cc(C(=O)O)cc(O)c3C(=O)c3c(O[C@@H]4O[C@H](CO)[C@@H](O)[C@H](O)[C@H]4O)cccc31)c1cccc(OC3O[C@H](CO)[C@@H](O)[C@H](O)[C@H]3O)c1C2=O (stereo partly drawn) the results were HKDC1 act 87.2.
For CC1=NOC(=O)/C1=C\c1ccc(-c2ccc(Br)cc2)o1 the results were HKDC1 act 41.6.
O=C(c1c[nH]c(C(=O)C(Cl)(Cl)Cl)c1)c1ccccc1F was read as HKDC1 act 37.4.
`COc1ccc2c(c1)CCc1c(C(=O)N3CCCc4ccccc43)noc1-2` gave HKDC1 act 38.0.
For CCN(CC)C(=O)c1ccc(C(=O)c2c(C)cc(C)cc2C)cc1 the results were HKDC1 act 39.3.
Screening CC(=O)C1=C(c2ccc(Br)cc2)C(=O)c2ccccc2C1=O returned HKDC1 act 82.7.
For COCc1cc(C2C(C(=O)c3ccco3)=C(O)C(=O)N2CCOCCO)ccc1O (stereo not drawn) the results were HKDC1 act 35.4.
`O=C(C#Cc1ccccc1)c1cccc([N+](=O)[O-])c1` gave HKDC1 act 37.0.
`Cc1[nH]c2ccccc2c1C(C#N)(C#N)C1C(=O)c2ccccc2C1=O` gave HKDC1 act 57.1.
Screening CCCc1nc2oc3c(NCC4CCCO4)ncnc3c2c2c1COC(C)(C)C2 (stereo not drawn) returned HKDC1 act 35.4.
`O=C(CCl)N1c2ccccc2Sc2c1ccc1ccccc21` gave HKDC1 act 44.2.
`CCc1ccc(S(=O)(=O)Nc2ccc(O)c3ccccc23)cc1` gave HKDC1 act 44.0.
`Cc1ccc(/C=C/C(=O)c2ccc([N+](=O)[O-])o2)cc1` gave HKDC1 act 46.0.
O=C(O)c1cc(N2N=C(C(F)(F)F)/C(=C/C=C/c3ccco3)C2=O)ccc1Cl was read as HKDC1 act 46.4.
`Cc1n[nH]c(=O)c2c(NC(=O)CSc3nnc(C4CC4)n3C)oc(C)c12` gave HKDC1 act 39.7.
Oc1c(Br)cc(Br)cc1/C=N/c1nc2c(s1)CCCC2 was read as HKDC1 act 37.4.
O=C(O)c1ccc(NC2=C/C(=N/S(=O)(=O)c3ccccc3)c3ccccc3C2=O)cc1 was read as HKDC1 act 71.9.
S=C(NN=C(c1ccccc1)c1ccccn1)N(Cc1ccccn1)Cc1ccccn1 was read as HKDC1 act -46.0*.
S=C(NCCc1ccc(Cl)cc1)NCc1ccccc1 was read as HKDC1 act -63.3*.
For N#CC(C#N)=Cc1cc2ccccc2nc1N1CCCCC1 the results were HKDC1 act 37.9.
`Cc1ccccc1N=C1NN=C(c2ccccc2F)CS1` gave HKDC1 act -46.8*.
Screening COc1cc(/C=C2\SC(c3ccc(C)cc3)=NC2=O)cc(OC)c1O returned HKDC1 act 47.5.
For Cc1cc2cc(CN(Cc3cccs3)S(=O)(=O)c3ccc4c(c3)OCCO4)c(=O)[nH]c2cc1C the results were HKDC1 act -47.0*.
COC(=O)CCC(=O)OC1(C)C(=O)C2=CN(C3CCCC3)C(c3ccc(OC)cc3)=CC2=C(Br)C1=O (stereo not drawn) was read as HKDC1 act 38.4.
Screening CCOC(=O)c1ccc(N=C2C(=S)N(c3ccc(C(=O)OCC)cc3)C(=N)N2/N=C/c2ccccc2)cc1 returned HKDC1 act -136.4*.
`O=c1c2ccccc2nc2n1CCC2` gave HKDC1 act 82.1.
Screening COc1ccc(-c2nc3c(c(=O)n(C)c(=O)n3C)n2CC2CC(c3ccccc3)=NO2)cc1OC (stereo not drawn) returned HKDC1 act -48.3*.
Screening C[n+]1c2cc(N)ccc2cc2ccc(N)cc21 returned HKDC1 act 43.6.
`O=S(=O)(Nc1ccc(O)c2ccccc12)c1ccc(F)cc1` gave HKDC1 act 43.0.
`Cc1ccc(SC2=C(Sc3ccc(C)cc3)C(=O)c3ccccc3C2=O)cc1` gave HKDC1 act 66.0.
`Nn1cnnc1N/N=C/c1cc(Br)cc(Br)c1O` gave HKDC1 act -52.2*.
Screening O=C1CSC(=S)N1Nc1ccccc1 returned HKDC1 act -44.4*.
